Active and inactive are the calls of the source. No cut-off for these calls is given here.
Experiments:
[1] = target: T1, Acid ceramidase (Homo sapiens) (UniProt Q13510); assay: Inhibition of ACDase in human MCF7 cells assessed as down regulation of dihydrosphingosine at 10 uM after 1 hr by LC-MS/MS analysis; assay type: cell-based
T1 sequence (whole entry): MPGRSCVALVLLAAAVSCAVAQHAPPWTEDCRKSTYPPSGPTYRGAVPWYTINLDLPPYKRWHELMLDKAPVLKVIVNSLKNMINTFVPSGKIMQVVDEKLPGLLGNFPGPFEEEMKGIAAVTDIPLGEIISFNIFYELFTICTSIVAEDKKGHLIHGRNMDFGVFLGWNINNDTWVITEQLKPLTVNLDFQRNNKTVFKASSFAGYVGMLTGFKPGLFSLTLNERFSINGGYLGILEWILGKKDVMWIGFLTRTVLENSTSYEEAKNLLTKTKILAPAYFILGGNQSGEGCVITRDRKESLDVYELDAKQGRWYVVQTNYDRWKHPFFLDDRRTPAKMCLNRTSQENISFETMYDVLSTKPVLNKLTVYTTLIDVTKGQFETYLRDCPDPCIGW

[2] = target: T1, Acid ceramidase (Homo sapiens); assay: Inhibition of ACDase in human MCF7 cells assessed as upregulation of dihydroceramide at 10 uM after 1 hr by LC-MS/MS analysis; assay type: cell-based
MCF7 [3] = assay: Down regulation of alpha-ACDase protein expression in human MCF7 cells at >2.5 uM after 1 hr by Western blot analysis; assay type: functional, cell-based
Procedure, shortened: (§1)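 MCF7 cells seeded overnight (1×10^6 per 100 mm dish) were exposed to vehicle or 10 μM LCL521 for 1, 2, 5, 8, 15 and 24h, or to 0.1–10 μM for 1h. α- and precursor (P-)ACDase detected by western blot; actin monitored loading and transfer.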

MCF7 [4] = assay: Down regulation of alpha-ACDase protein expression in human MCF7 cells up to 1 uM after 1 hr by Western blot analysis; assay type: functional, cell-based
Procedure, shortened: (§2)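 MCF7 cells (RPMI 1640, 10% FBS, 37°C, 5% CO2; 1×10^6 seeded in 100 mm dishes overnight) exposed to vehicle or LCL521, 0.1–10 μM for 1h, or 1 μM for 0.25–10h. α-ACDase detected by western blot, with actin as the loading/transfer control.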

MCF7 [5] = assay: Down regulation of alpha-ACDase protein expression in human MCF7 cells at 1 uM after 1 hr by Western blot analysis; assay type: functional, cell-based; procedure, shortened: as §2
MCF7 [6] = assay: Down regulation of alpha-ACDase protein expression in human MCF7 cells at 10 uM after 1 hr by Western blot analysis; assay type: functional, cell-based; procedure, shortened: as §1
[7] = target: T1, Acid ceramidase (Homo sapiens); assay: Inhibition of ACDase in human MCF7 cells assessed as down regulation of sphingosine at 1 uM after 10 hrs by LC-MS/MS analysis; assay type: cell-based
Procedure, shortened: (§3)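 MCF7 cells received vehicle or 1 μM LCL521 for 10h. Lipids were extracted from cell pellets, and Cer, Sph and S1P were quantified by LC-MS/MS as pmol/nmol lipid phosphate, expressed as % control; means ± st dev of 5 replicates.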

[8] = target: T1, Acid ceramidase (Homo sapiens); assay: Inhibition of ACDase in human MCF7 cells assessed as down regulation of sphingosine 1-phosphate at 1 uM after 10 hrs by LC-MS/MS analysis; assay type: cell-based; procedure, shortened: as §3
MCF7 [9] = assay: Down regulation of alpha-ACDase expression in human MCF7 cells at 1 uM after 10 hrs by Western blot analysis; assay type: functional, cell-based
MCF7 [10] = assay: Down regulation of alpha-ACDase expression in human MCF7 cells at 10 uM after 2 to 24 hrs by Western blot analysis; assay type: functional, cell-based; procedure, shortened: as §1
MCF7 [11] = assay: Down regulation of alpha-ACDase expression in human MCF7 cells at 10 uM after 8 hrs by Western blot analysis; assay type: functional, cell-based; procedure, shortened: as §1
MCF7 [12] = assay: Down regulation of p-ACDase expression in human MCF7 cells at 10 uM after 8 hrs by Western blot analysis; assay type: functional, cell-based; procedure, shortened: as §1
[13] = target: T1, Acid ceramidase (Homo sapiens); assay: Inhibition of ACDase in human MCF7 cells assessed as down regulation of sphingosine at 10 uM after 2 hrs by LC-MS/MS analysis; assay type: cell-based
Procedure, shortened: (§4)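 Exposure of MCF7 cells to vehicle or 10 μM LCL521 for 0.25–24h. Cer, Sph and S1P measured by LC-MS/MS in pellet lipid extracts, normalized to lipid phosphate, given as % control; means ± st dev of 4 replicates.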

[14] = target: T1, Acid ceramidase (Homo sapiens); assay: Inhibition of ACDase in human MCF7 cells assessed as upregulation of ceramide at 10 uM after 2 hrs by LC-MS/MS analysis; assay type: cell-based; procedure, shortened: as §4
[15] = target: T1, Acid ceramidase (Homo sapiens); assay: Inhibition of ACDase in human MCF7 cells assessed as down regulation of sphingosine at 10 uM after 24 hrs by LC-MS/MS analysis; assay type: cell-based; procedure, shortened: as §4
[16] = target: T1, Acid ceramidase (Homo sapiens); assay: Inhibition of ACDase in human MCF7 cells assessed as down regulation of sphingosine 1-phosphate at 10 uM after 24 hrs by LC-MS/MS analysis; assay type: cell-based; procedure, shortened: as §4
[17] = target: T1, Acid ceramidase (Homo sapiens); assay: Inhibition of ACDase in human MCF7 cells assessed as upregulation of C14-ceramide species at 10 uM after 1 hr by LC-MS/MS analysis; assay type: cell-based
Procedure, shortened: (§5)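 MCF7 cells treated 1h with vehicle or 10 μM LCL521. Chain-length ceramide species and Sph in pellet lipid extracts quantified by LC-MS/MS per nmol lipid phosphate; means ± st dev of 6 replicates, t-test against control.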

[18] = target: T1, Acid ceramidase (Homo sapiens); assay: Inhibition of ACDase in human MCF7 cells assessed as upregulation of C16-ceramide species at 10 uM after 1 hr by LC-MS/MS analysis; assay type: cell-based; procedure, shortened: as §5
[19] = target: T1, Acid ceramidase (Homo sapiens); assay: Inhibition of ACDase in human MCF7 cells assessed as upregulation of ceramide at 10 uM after 8 to 24 hrs by LC-MS/MS analysis; assay type: cell-based; procedure, shortened: as §4
[20] = target: T1, Acid ceramidase (Homo sapiens); assay: Inhibition of ACDase in human MCF7 cells assessed as upregulation of dihydroceramide species at 10 uM after 8 to 24 hrs by LC-MS/MS analysis; assay type: cell-based
Procedure, shortened: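 Over 8 and 24h, MCF7 cells received vehicle or 10 μM LCL521. Cn-dhCer species and dhSph quantified by LC-MS/MS in extracted lipids, normalized to lipid phosphate; means ± st dev of 4 replicates.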

[21] = target: T1, Acid ceramidase (Homo sapiens); assay: Inhibition of ACDase in human MCF7 cells assessed as upregulation of dihydroceramide species at 10 uM treated for 24 hrs after 1 hr treatment with myriocin by LC-MS/MS analysis; assay type: cell-based
Procedure, shortened: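 MCF7 cells pretreated 1h with 100nM myriocin, then combined with vehicle or 10 μM LCL521 for 24h. Cn-dhCer quantified by LC-MS/MS per nmol lipid phosphate; triplicates.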

[22] = target: T2, Sphingolipid delta(4)-desaturase DES1 (Homo sapiens) (UniProt O15121); assay: Inhibition of dihydroceramide desaturase in human MCF7 cells assessed as decrease in remaining activity at 5 to 10 uM after 24 hrs; assay type: cell-based
T2 sequence (whole entry): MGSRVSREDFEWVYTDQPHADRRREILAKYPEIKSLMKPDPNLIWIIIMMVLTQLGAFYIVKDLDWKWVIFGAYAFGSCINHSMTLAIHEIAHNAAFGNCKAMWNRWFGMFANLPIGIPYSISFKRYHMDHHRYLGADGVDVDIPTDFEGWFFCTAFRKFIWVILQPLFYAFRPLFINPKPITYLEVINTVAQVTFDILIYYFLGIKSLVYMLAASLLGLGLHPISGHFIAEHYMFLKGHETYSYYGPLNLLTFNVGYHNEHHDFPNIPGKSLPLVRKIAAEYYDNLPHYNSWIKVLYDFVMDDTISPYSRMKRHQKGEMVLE
Procedure, shortened: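 Intact MCF7 cells (3×10^6 seeded in 150 mm dishes overnight) treated with vehicle or LCL521 for 24h. Cells were then pelleted and dihydroceramide desaturase activity assayed by a prior method. Means ± st dev of triplicates versus 0 μM.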

MCF7 [23] = assay: Down regulation of alpha-ACDase expression in human MCF7 cells at 10 uM after 24 hrs in presence of cyclohexamide by Western blot analysis; assay type: functional, cell-based
Procedure, shortened: (§6)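 MCF7 cells pretreated 1h with vehicle or 40 μM cycloheximide, then given vehicle or 10 μM LCL521 alone or combined for 1, 8 and 24h. P- and α-ACDase detected by western blot against actin.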

MCF7 [24] = assay: Down regulation of p-ACDase expression in human MCF7 cells at 10 uM after 24 hrs in presence of cyclohexamide by Western blot analysis; assay type: functional, cell-based; procedure, shortened: as §6
[25] = target: T1, Acid ceramidase (Homo sapiens); assay: Inhibition of ACDase in human MCF7 cells assessed as down regulation of sphingosine at 10 uM after 1 to 24 hrs by LC-MS/MS analysis; assay type: cell-based; procedure, shortened: as §4
MCF7 [26] = assay: Down regulation of p-ACDase expression in human MCF7 cells assessed as p-ACDase expression at 10 uM measured at 24 hrs by Western blot analysis; assay type: functional; procedure, shortened: as §1
[27] = target: T1, Acid ceramidase (Homo sapiens); assay: Inhibition of ACDase in human MCF7 cells assessed as upregulation of dhC16-Cer species at 10 uM after 1 hr by LC-MS/MS analysis; assay type: cell-based
UMSCC14A = assay: Down regulation of ACDase protein expression in human UMSCC14A cells at 5 to 10 uM after 5 hrs by Western blot analysis; assay type: functional, cell-based
Procedure, shortened: (§7)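 Cell lines SCC14A (mouth squamous carcinoma) and PPC-1 (prostate cancer) given a single treatment of LCL521; ACDase protein detected by western blot.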

PPC-1 = assay: Down regulation of ACDase protein expression in human PPC1 cells at 5 to 10 uM after 5 hrs by Western blot analysis; assay type: functional, cell-based; procedure, shortened: as §7
MCF7 [28] = assay: Down regulation of alpha-ACDase protein expression in human MCF7 cells at 10 uM treated for 5 hrs after pretreatment with 4 uM CA-074me for 30 mins by Western blot analysis; assay type: functional, cell-based
Procedure, shortened: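 MCF7 cells pretreated with a cathepsin B inhibitor, then exposed to 10 μM LCL521. α-ACDase protein assessed by western blot.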

- inhibition [1]: Active
- inhibition [2]: Active
- inhibition [7]: inactive
- inhibition [8]: inactive
- inhibition [13]: Active
- inhibition [14]: Active
- inhibition [15]: inactive
- inhibition [16]: Active
- inhibition [17]: Active
- inhibition [18]: Active
- inhibition [19]: Active
- inhibition [20]: Active
- inhibition [21]: inactive
- inhibition [22]: Active
- inhibition [25]: Active
- inhibition [27]: Active
SMILES: CCCCCCCCCCCCCC(=O)N[C@H](COC(=O)CN(C)C)[C@H](OC(=O)CN(C)C)c1ccc([N+](=O)[O-])cc1.Cl.Cl
- Activity (MCF7 [3]): Dose-dependent effect
- Activity (MCF7 [4]): inactive
- Activity (MCF7 [5]): inactive
- Activity (MCF7 [6]): Active
- inhibition (MCF7 [9]): inactive
- Activity (MCF7 [10]): Active
- Activity (MCF7 [11]): Active
- Activity (MCF7 [12]): Active
- Activity (MCF7 [23]): Active
- Activity (MCF7 [24]): Active
- Activity (MCF7 [26]): >70%
- Activity (UMSCC14A): Active
- Activity (PPC-1): Active
- Activity (MCF7 [28]): inactive

Source: ChEMBL document CHEMBL4308872, “Dose dependent actions of LCL521 on acid ceramidase and key sphingolipid metabolites” (2018)
